According to ChEMBL document CHEMBL4138173, “Molecular docking, design, synthesis and antifungal activity study of novel triazole derivatives” (2018):
Converted amounts (≈) assume the structure as drawn. The source made the active and inactive calls. The calls are words filed in the database; no cut-off is given here.

How the values were obtained:
[1] = system: Candida albicans; assay: Antifungal activity against Candida albicans SC5314 after 24 hrs; type: functional; details: SC5314, 24 h
How it was run: (§1)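 Broth dilution MIC per NCCLS recommendations. Compounds were dissolved in DMSO in growth medium, then inoculated and incubated at 35 °C, with growth read at 24 h for C. albicans. MIC80 is the first well showing about 80% growth reduction versus the drug-free well. Values are the mean of three replicate tests.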

[2] = system: Cryptococcus neoformans; assay: Antifungal activity against Cryptococcus neoformans after 72 hrs; type: functional
How it was run: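 NCCLS-based broth dilution against C. neoformans. Test agents were in DMSO in growth medium, inoculated and held at 35 °C, and MIC80 was read at 72 h. MIC80 is the first well with roughly 80% less growth than the drug-free well. Each value averages three replicate tests.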

[3] = system: Aspergillus fumigatus; assay: Antifungal activity against Aspergillus fumigatus after 5 to 7 days; type: functional
How it was run: (§2)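 Filamentous fungi were tested by broth dilution following NCCLS recommendations. Compounds were dissolved in DMSO in growth medium, inoculated and incubated at 35 °C, with MIC80 read after 5–7 days. MIC80 is the first well with approximately 80% growth reduction relative to the drug-free well. Results are the mean of three replicates.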

[4] = system: Candida albicans; assay: Antifungal activity against Candida albicans SCY0109 after 24 hrs; type: functional; details: SCY0109, 24 h; how it was run: as §1
[5] = system: Nakaseomyces glabratus; assay: Antifungal activity against Candida glabrata after 5 to 7 days; type: functional
[6] = system: Pichia kudriavzevii; assay: Antifungal activity against Candida krusei after 5 to 7 days; type: functional
How it was run: (§3)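 MIC measured by broth dilution per NCCLS recommendations. Compounds were dissolved in DMSO in growth medium, inoculated and incubated at 35 °C. MIC80 is the first well with approximately 80% lower growth than the drug-free well. Values are the mean of three replicate tests.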

[7] = system: Trichophyton rubrum; assay: Antifungal activity against Trichophyton rubrum after 5 to 7 days; type: functional
How it was run: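 Broth dilution per NCCLS recommendations against an ATCC strain; compounds dissolved in DMSO in growth medium; incubated at 35 °C. MIC80 is the first well with about 80% growth reduction versus the drug-free well, read at 5–7 days for filamentous fungi. Values are the mean of three replicate tests.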

[8] = system: Candida parapsilosis; assay: Antifungal activity against Candida parapsilosis after 5 to 7 days; type: functional; details: Lodderomyces parapsilosis
[9] = system: Nannizzia gypsea; assay: Antifungal activity against Microsporum gypseum after 5 to 7 days; type: functional; how it was run: as §2
[10] = system: Candida tropicalis; assay: Antifungal activity against Candida tropicalis after 24 hrs; type: functional; how it was run: as §3
[11] = system: Candida albicans; assay: Antifungal activity against Candida albicans SC5314 infected in ICR mouse assessed as increase in host survival at 1 mg/kg, po qd for 7 days starting from 2 hrs post infection measured up to 20 days; type: functional, organism-based
How it was run: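 Male ICR mice (18–22 g, ten per group) were immunosuppressed with intraperitoneal cyclophosphamide 100 mg/kg once daily for 3 days. They were then infected with 0.4 ml of […] C. albicans SC5314. Oral dosing in 0.5% carboxymethylcellulose suspension began 2 h post-infection, with vehicle-only controls. Read-out was mean survival days over 20 days.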

C[C@@H](n1cc(-c2ccc(Br)cc2)nn1)[C@](O)(Cn1cncn1)c1ccc(F)cc1F
MIC80 [1]: 0.25 µg/mL (≈ 0.526 µM) | MIC80 [2]: 0.25 µg/mL (≈ 0.526 µM) | MIC80 [3]: > 64 µg/mL

C[C@@H](n1cc(-c2cccs2)nn1)[C@](O)(Cn1cncn1)c1ccc(F)cc1F
MIC80 [1]: 0.0625 µg/mL (≈ 0.155 µM) | MIC80 [2]: 0.0625 µg/mL (≈ 0.155 µM) | MIC80 [3]: 16 µg/mL (≈ 39.8 µM)

C[C@@H](n1cc(-c2ccc(N)cc2)nn1)[C@](O)(Cn1cncn1)c1ccc(F)cc1F
MIC80 [1]: 0.5 µg/mL (≈ 1.22 µM) | MIC80 [2]: 0.5 µg/mL (≈ 1.22 µM) | MIC80 [3]: > 64 µg/mL

C[C@@H](n1cc(-c2cccc(N)c2)nn1)[C@](O)(Cn1cncn1)c1ccc(F)cc1F
MIC80 [1]: 0.5 µg/mL (≈ 1.22 µM) | MIC80 [2]: 1 µg/mL (≈ 2.43 µM) | MIC80 [3]: > 64 µg/mL

C[C@@H](c1ncncc1F)[C@](O)(Cn1cncn1)c1ccc(F)cc1F [VORICONAZOLE]
MIC80 [1]: 0.0312 µg/mL (≈ 0.0895 µM) | MIC80 [2]: 0.0312 µg/mL (≈ 0.0895 µM) | MIC80 [3]: 0.25 µg/mL (≈ 0.716 µM) | MIC80 [4]: 0.0156 µg/mL (≈ 0.0447 µM) | MIC80 [5]: 0.0312 µg/mL (≈ 0.0895 µM) | MIC80 [6]: 0.25 µg/mL (≈ 0.716 µM) | MIC80 [7]: 0.125 µg/mL (≈ 0.358 µM) | MIC80 [8]: 0.0312 µg/mL (≈ 0.0895 µM) | MIC80 [9]: 0.25 µg/mL (≈ 0.716 µM) | MIC80 [10]: 0.25 µg/mL (≈ 0.716 µM)

CCc1ccc(-c2cn([C@H](C)[C@](O)(Cn3cncn3)c3ccc(F)cc3F)nn2)cc1
MIC80 [1]: 0.5 µg/mL (≈ 1.18 µM) | MIC80 [2]: 0.5 µg/mL (≈ 1.18 µM) | MIC80 [3]: > 64 µg/mL

C[C@@H](NCc1ccc(Br)cc1)[C@](O)(Cn1cncn1)c1ccc(F)cc1F
MIC80 [1]: 0.0156 µg/mL (≈ 0.0357 µM) | MIC80 [2]: 0.125 µg/mL (≈ 0.286 µM) | MIC80 [3]: 0.5 µg/mL (≈ 1.14 µM)

C[C@@H](N(C)C1CC1)[C@](O)(Cn1cncn1)c1ccc(F)cc1F
MIC80 [1]: 0.125 µg/mL (≈ 0.388 µM) | MIC80 [2]: 0.125 µg/mL (≈ 0.388 µM) | MIC80 [3]: 8 µg/mL (≈ 24.8 µM)

C[C@@H](n1cc(-c2ccsc2)nn1)[C@](O)(Cn1cncn1)c1ccc(F)cc1F
MIC80 [1]: 0.0625 µg/mL (≈ 0.155 µM) | MIC80 [2]: 0.0625 µg/mL (≈ 0.155 µM) | MIC80 [3]: 4 µg/mL (≈ 9.94 µM)

C[C@@H](n1cc(-c2ccncc2)nn1)[C@](O)(Cn1cncn1)c1ccc(F)cc1F
MIC80 [1]: 1 µg/mL (≈ 2.52 µM) | MIC80 [2]: 1 µg/mL (≈ 2.52 µM) | MIC80 [3]: > 64 µg/mL

CC(C)N[C@H](C)[C@](O)(Cn1cncn1)c1ccc(F)cc1F
MIC80 [1]: 0.25 µg/mL (≈ 0.806 µM) | MIC80 [2]: 0.25 µg/mL (≈ 0.806 µM) | MIC80 [3]: 16 µg/mL (≈ 51.6 µM)

OC(Cn1cncn1)(Cn1cncn1)c1ccc(F)cc1F [FLUCONAZOLE]
MIC80 [1]: 1 µg/mL (≈ 3.27 µM) | MIC80 [2]: 2 µg/mL (≈ 6.53 µM) | MIC80 [3]: > 64 µg/mL | MIC80 [4]: 0.25 µg/mL (≈ 0.816 µM) | MIC80 [5]: 1 µg/mL (≈ 3.27 µM) | MIC80 [6]: 32 µg/mL (≈ 104 µM) | MIC80 [7]: 1 µg/mL (≈ 3.27 µM) | MIC80 [8]: 0.5 µg/mL (≈ 1.63 µM) | MIC80 [9]: 8 µg/mL (≈ 26.1 µM) | MIC80 [10]: 32 µg/mL (≈ 104 µM) | Activity [11]: Active

CCCCCN[C@H](C)[C@](O)(Cn1cncn1)c1ccc(F)cc1F
MIC80 [1]: 0.125 µg/mL (≈ 0.369 µM) | MIC80 [2]: 0.125 µg/mL (≈ 0.369 µM) | MIC80 [3]: 4 µg/mL (≈ 11.8 µM)

C[C@@H](n1cc(-c2cccc(Br)c2)nn1)[C@](O)(Cn1cncn1)c1ccc(F)cc1F
MIC80 [1]: 0.5 µg/mL (≈ 1.05 µM) | MIC80 [2]: 1 µg/mL (≈ 2.1 µM) | MIC80 [3]: > 64 µg/mL

C[C@@H](n1cc(-c2cccc(F)c2)nn1)[C@](O)(Cn1cncn1)c1ccc(F)cc1F
MIC80 [1]: 0.25 µg/mL (≈ 0.603 µM) | MIC80 [2]: 0.0625 µg/mL (≈ 0.151 µM) | MIC80 [3]: > 64 µg/mL

C[C@@H](n1cc(-c2ccccc2)nn1)[C@](O)(Cn1cncn1)c1ccc(F)cc1F
MIC80 [1]: 0.125 µg/mL (≈ 0.315 µM) | MIC80 [2]: 0.0625 µg/mL (≈ 0.158 µM) | MIC80 [3]: 16 µg/mL (≈ 40.4 µM)

C[C@@H](n1cc(-c2ccccc2Cl)nn1)[C@](O)(Cn1cncn1)c1ccc(F)cc1F
MIC80 [1]: 0.0156 µg/mL (≈ 0.0362 µM) | MIC80 [2]: 0.0156 µg/mL (≈ 0.0362 µM) | MIC80 [3]: 16 µg/mL (≈ 37.1 µM)

CCCCc1ccc(-c2cn([C@H](C)[C@](O)(Cn3cncn3)c3ccc(F)cc3F)nn2)cc1
MIC80 [1]: 4 µg/mL (≈ 8.84 µM) | MIC80 [2]: 8 µg/mL (≈ 17.7 µM) | MIC80 [3]: > 64 µg/mL

Cc1ccc(-c2cn([C@H](C)[C@](O)(Cn3cncn3)c3ccc(F)cc3F)nn2)cc1
MIC80 [1]: 0.125 µg/mL (≈ 0.305 µM) | MIC80 [2]: 0.0625 µg/mL (≈ 0.152 µM) | MIC80 [3]: > 64 µg/mL

C[C@@H](n1cc(-c2ccc(F)cc2)nn1)[C@](O)(Cn1cncn1)c1ccc(F)cc1F
MIC80 [1]: 0.0625 µg/mL (≈ 0.151 µM) | MIC80 [2]: 0.0625 µg/mL (≈ 0.151 µM) | MIC80 [3]: 32 µg/mL (≈ 77.2 µM)

C[C@@H](N1CCCC1)[C@](O)(Cn1cncn1)c1ccc(F)cc1F
MIC80 [1]: 0.125 µg/mL (≈ 0.388 µM) | MIC80 [2]: 0.125 µg/mL (≈ 0.388 µM) | MIC80 [3]: 1 µg/mL (≈ 3.1 µM)

C[C@@H](n1cc(-c2cccc(Cl)c2)nn1)[C@](O)(Cn1cncn1)c1ccc(F)cc1F
MIC80 [1]: 0.0625 µg/mL (≈ 0.145 µM) | MIC80 [2]: 0.0625 µg/mL (≈ 0.145 µM) | MIC80 [3]: > 64 µg/mL
